Results on twelve molecules are retold here after ChEMBL document CHEMBL1142692, “Synthesis and biological evaluation of meperidine analogues at monoamine transporters” (J Med Chem, 2005).

Assay [1] has as its target Sodium-dependent dopamine transporter (Rattus norvegicus) (UniProt P23977). Kind of assay: Percent inhibition of [3H]WIN-35428 binding to rat Dopamine transporter at 100 uM. Put shortly:
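Male Sprague-Dawley rat caudate-putamen membranes in modified Krebs-HEPES buffer, pH 7.4. Drug preincubated 5 min, then [3H]WIN 35,428 (final 1.5 nM) added for 1 h on ice, followed by filtration. Value is % inhibition at 100 µM.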

Assay [2] deals with T1, Norepinephrine transporter (Rattus norvegicus, UniProt Q9WTR4). Nature of the assay: Inhibition of [3H]nisoxetine binding to rat norepinephrine transporter at 10 uM. The essentials: (§1)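 Male Sprague-Dawley rat frontal cortex membranes in 50 mM Tris, 120 mM NaCl, 5 mM KCl, pH 7.4, 8 mg tissue per tube. Incubated with [3H]nisoxetine (final 0.5 nM) for 1 h on ice, then filtered. Desipramine defines nonspecific binding. Single-concentration values are % specific binding remaining at 10 µM. Mean ± SEM of three experiments in triplicate.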
T1 sequence (Q9WTR4 whole entry): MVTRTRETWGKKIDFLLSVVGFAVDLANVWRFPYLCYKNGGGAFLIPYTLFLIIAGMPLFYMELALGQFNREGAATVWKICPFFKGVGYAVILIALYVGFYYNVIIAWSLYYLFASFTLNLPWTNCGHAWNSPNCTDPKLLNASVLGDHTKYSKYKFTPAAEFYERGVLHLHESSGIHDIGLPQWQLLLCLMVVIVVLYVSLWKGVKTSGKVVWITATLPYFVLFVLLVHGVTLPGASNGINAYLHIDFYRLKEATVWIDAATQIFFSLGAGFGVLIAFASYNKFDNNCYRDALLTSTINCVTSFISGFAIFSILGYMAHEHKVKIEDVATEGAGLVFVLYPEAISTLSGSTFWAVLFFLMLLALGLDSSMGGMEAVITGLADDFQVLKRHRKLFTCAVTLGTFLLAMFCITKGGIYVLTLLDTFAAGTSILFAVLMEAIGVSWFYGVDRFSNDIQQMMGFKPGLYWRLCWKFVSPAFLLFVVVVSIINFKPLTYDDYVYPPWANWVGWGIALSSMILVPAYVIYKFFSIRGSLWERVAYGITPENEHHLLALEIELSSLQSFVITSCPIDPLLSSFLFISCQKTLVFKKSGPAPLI

The target in assay [3] is Sodium-dependent dopamine transporter (Rattus norvegicus) (UniProt P23977). Nature of the assay: Percent inhibition of [3H]DA uptake in rat brain tissue at 100 uM. Format: functional, tissue-based. The essentials:
(§2)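 Rat caudate-putamen chopped into 225 µm slices, suspended in oxygenated modified Krebs-HEPES buffer at 37 °C. Tissue preincubated 5 min with drug, then [3H]dopamine (final 15 nM) added for 5 min. Uptake stopped with ice-cold buffer and filtration; accumulated label extracted and counted by liquid scintillation. Specific uptake reported after subtracting filter binding. Single-concentration values are % inhibition at 100 µM.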

Assay [4] has as its target T2, Mu-type opioid receptor (Homo sapiens, UniProt P35372). Nature of the assay: Percent inhibition of [3H]DAMGO binding to rat brain mu-opioid receptor at 100 uM. The following applies: target entry is the homologue from another species.
Assay [5] is described as follows: Ratio of binding affinity of mu-opioid receptor and serotonin transporter.
For assay [6], the target named is T3, Sodium-dependent dopamine transporter (Rattus norvegicus, UniProt P23977). Nature of the assay: Inhibition of [3H]-DA uptake in rat brain. Format: functional, tissue-based. The essentials: as §2
T3 sequence (P23977 whole entry): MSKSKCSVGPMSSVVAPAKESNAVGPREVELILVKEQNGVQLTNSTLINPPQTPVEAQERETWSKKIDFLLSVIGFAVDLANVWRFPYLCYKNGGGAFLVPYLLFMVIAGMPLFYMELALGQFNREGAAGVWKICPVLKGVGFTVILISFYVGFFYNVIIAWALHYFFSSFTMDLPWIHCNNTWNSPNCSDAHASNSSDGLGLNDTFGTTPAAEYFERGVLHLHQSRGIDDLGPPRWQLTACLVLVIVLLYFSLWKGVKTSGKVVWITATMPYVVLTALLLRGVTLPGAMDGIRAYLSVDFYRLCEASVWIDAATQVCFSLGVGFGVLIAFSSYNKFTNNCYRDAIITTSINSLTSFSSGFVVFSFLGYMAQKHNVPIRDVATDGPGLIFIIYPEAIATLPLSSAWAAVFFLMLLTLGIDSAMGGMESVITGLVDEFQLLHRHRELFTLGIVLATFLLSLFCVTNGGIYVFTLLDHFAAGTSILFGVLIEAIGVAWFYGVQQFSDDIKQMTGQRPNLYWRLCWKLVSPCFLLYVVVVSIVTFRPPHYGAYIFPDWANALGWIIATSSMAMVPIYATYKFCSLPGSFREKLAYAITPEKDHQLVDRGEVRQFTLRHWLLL
Assay [7] concerns the target T2, Mu-type opioid receptor. Nature of the assay: Inhibition of [3H]DAMGO binding to mu-opioid receptor.
Assay [8] has as its target T4, Monoamine transporters; serotonin & dopamine (Homo sapiens) (UniProt P31645+Q01959). Kind of assay: Ratio of binding affinity for dopamine and serotonin transporters. Format: protein assay. The essentials:
(§3)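 Ratio of Ki values, DAT/SERT. DAT Ki from [3H]WIN 35,428 (1.5 nM) competition in rat caudate-putamen membranes on ice, 1 h. SERT Ki from [3H]paroxetine (0.2 nM) binding to rat midbrain membranes, 90 min at room temperature, with 1 µM citalopram defining nonspecific binding.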

Assay [9] has as its target Norepinephrine transporter (Rattus norvegicus) (UniProt Q9WTR4). Kind of assay: Percent inhibition of [3H]nisoxetine binding to norepinephrine transporter at 10 uM.
Assay [10] can be described thus: Ratio of binding affinity for mu-opioid receptor and dopamine transporter.
Assay [11] can be described thus: Ratio of binding affinity of mu-opioid receptor and Serotonin transporter.
The target of assay [12] is Sodium-dependent dopamine transporter (Rattus norvegicus) (UniProt P23977). Nature of the assay: Percent inhibition of [3H]dopamine uptake in rat brain tissue at 100 uM. It is filed as functional, tissue-based. The essentials: as §2
Sodium-dependent dopamine transporter (Rattus norvegicus), sequence (P23977 whole entry): as above
The target in assay [13] is T4, Monoamine transporters; serotonin & dopamine (Homo sapiens). Nature of the assay: Ratio of binding affinity of dopamine and Serotonin transporters. Format: protein assay. The essentials: as §3
In assay [14] the target is T2, Mu-type opioid receptor. Nature of the assay: Inhibition of [3H]-DAMGO binding to mu-opioid receptor.
The target in assay [15] is T4, Monoamine transporters; serotonin & dopamine (Homo sapiens). Kind of assay: Ratio of binding affinity of dopamine and serotonin transporters. Format: protein assay. The essentials:
as §3

The target of assay [16] is T2, Mu-type opioid receptor. Kind of assay: Inhibition of [3H]DAMGO binding to mu-opioid receptor at 100 uM.
Assay [17] is described as follows: Ratio of binding affinity of mu-opioid receptor and dopamine transporter.
Assay [18] addresses T1, Norepinephrine transporter. Nature of the assay: Inhibition of [3H]-nisoxetine binding to rat norepinephrine transporter. The essentials:
as §1

Assay [19] addresses T3, Sodium-dependent dopamine transporter. Nature of the assay: Inhibitory concentration against [3H]DA uptake in rat brain tissue. Format: functional, tissue-based. Put shortly:
as §2

For assay [20], the target named is Sodium-dependent dopamine transporter (Rattus norvegicus) (UniProt P23977). The following applies: Brain, 100 uM.
Assay [21] has the same target. The settings on record: Brain, 100 uM. This is another data set of the same source.
The target of assay [22] is T3, Sodium-dependent dopamine transporter. Kind of assay: Inhibitory concentration against [3H]dopamine uptake in rat brain tissue. It is filed as functional, tissue-based. Put shortly: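 Rat caudate-putamen chopped into 225 µm slices, suspended in Krebs-HEPES buffer pregassed with 95% O2/5% CO2 at 37 °C. Tissue preincubated 5 min with or without drug (highest 100 µM), then [3H]dopamine (15 nM final) added for 5 min. Stopped with ice-cold buffer and filtration; accumulated label extracted and counted by scintillation; filter binding subtracted. Three experiments in triplicate.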

Assay [23] concerns the target T2, Mu-type opioid receptor. Nature of the assay: Inhibition of [3H]-DAMGO binding to mu opioid receptor at 10 uM.
The nature of assay [24]: Ratio of binding affinity of mu-opioid receptor and dopamine taransporter.

pIC50, pKi: −log10 of the molar value. Where “and” joins values, the source holds several entries; their conditions need not be identical. Equal entries are not always repeated.

T2 sequence (P35372 whole entry): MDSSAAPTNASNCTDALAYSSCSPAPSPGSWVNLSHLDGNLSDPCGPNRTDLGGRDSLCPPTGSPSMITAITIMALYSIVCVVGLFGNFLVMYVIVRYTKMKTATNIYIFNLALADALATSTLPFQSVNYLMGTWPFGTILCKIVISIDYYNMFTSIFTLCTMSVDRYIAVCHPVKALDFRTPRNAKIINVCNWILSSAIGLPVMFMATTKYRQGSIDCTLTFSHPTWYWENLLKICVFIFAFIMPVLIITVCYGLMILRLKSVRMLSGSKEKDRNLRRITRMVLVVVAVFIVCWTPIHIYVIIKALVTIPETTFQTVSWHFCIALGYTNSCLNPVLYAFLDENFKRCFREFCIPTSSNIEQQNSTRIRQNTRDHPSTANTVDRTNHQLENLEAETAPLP
T4 sequence (P31645 whole entry, looked up): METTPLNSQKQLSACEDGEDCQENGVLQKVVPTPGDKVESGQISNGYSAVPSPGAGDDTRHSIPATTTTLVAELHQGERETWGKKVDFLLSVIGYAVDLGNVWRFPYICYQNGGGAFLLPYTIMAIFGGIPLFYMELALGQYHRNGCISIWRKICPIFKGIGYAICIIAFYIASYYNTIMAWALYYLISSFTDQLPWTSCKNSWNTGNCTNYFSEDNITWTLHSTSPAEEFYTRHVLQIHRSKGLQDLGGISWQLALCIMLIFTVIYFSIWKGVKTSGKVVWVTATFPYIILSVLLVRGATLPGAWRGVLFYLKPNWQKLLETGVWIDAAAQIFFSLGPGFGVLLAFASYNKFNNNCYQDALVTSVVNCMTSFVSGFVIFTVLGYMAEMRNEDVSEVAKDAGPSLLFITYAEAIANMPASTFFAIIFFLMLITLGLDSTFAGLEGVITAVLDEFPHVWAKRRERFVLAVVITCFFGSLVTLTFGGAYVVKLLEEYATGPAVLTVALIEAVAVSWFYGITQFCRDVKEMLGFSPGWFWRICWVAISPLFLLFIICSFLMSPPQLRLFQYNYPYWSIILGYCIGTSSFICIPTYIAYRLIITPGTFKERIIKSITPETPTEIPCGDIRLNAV
T4 sequence (Q01959 whole entry, looked up): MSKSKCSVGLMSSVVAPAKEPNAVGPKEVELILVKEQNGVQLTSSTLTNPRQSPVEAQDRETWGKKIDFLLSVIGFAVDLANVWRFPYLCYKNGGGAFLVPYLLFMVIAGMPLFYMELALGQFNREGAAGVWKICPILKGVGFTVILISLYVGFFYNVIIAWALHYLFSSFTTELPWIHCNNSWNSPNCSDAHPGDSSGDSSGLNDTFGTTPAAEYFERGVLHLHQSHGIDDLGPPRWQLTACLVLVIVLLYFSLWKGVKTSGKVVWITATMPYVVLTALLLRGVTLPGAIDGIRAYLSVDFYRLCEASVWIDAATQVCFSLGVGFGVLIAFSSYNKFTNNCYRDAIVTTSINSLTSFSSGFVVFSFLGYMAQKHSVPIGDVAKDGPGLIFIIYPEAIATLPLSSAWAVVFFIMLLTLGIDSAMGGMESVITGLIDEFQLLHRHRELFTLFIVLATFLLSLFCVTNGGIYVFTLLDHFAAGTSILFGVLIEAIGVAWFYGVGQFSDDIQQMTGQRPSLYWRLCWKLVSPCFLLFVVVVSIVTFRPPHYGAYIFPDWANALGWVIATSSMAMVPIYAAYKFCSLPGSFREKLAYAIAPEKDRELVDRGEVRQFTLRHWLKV
Norepinephrine transporter (Rattus norvegicus), sequence (Q9WTR4 as listed by the source): as the sequence (Q9WTR4 whole entry) above

Turning to `CN1CCC(C#N)(c2ccc(F)cc2)CC1`, the inhibition worked out at 45% in assay [1], 8% in assay [3] and 15% on Mu-type opioid receptor [4]. In [2], this molecule had a negative logarithm of the Ki (pKi) of 3.99.
For the molecule `CN1CCC(C#N)(c2ccc(Cl)c(Cl)c2)CC1`, the Ratio amounted to 49.7 in assay [5], 3.32 in assay [8] and 15 in assay [10]. The molecule also gave a negative logarithm of the IC50 (pIC50) in assay [6] of 4.95. Further, the pKi on Mu-type opioid receptor [7] is 4.40. Also, the figures for the inhibition (on Mu-type opioid receptor [4]; in assay [9]) were 46% and 94.1%, respectively.
`CCOC(=O)C1(c2ccc(F)cc2)CCN(C)CC1`: the results for the Ratio (in assay [11]; in assay [13]; on Mu-type opioid receptor [14]) were 4.77, 34.7 and 0.14, respectively. Moreover, the inhibition in [12] came to 47%; in [9], 71.9%.
Turning to `CN1CCC(C#N)(c2ccc3ccccc3c2)CC1`, the Ratio in assay [5] amounted to 123; in [15], 18.9; in assay [17] it was 6.53. The molecule also had a pKi at Mu-type opioid receptor [16] of 4.81. Further, the results for the inhibition (in assay [12]; on Mu-type opioid receptor [4]; in assay [9]) were 11%, 61% and 88.1%, respectively.
Take `CCOC(=O)C1(c2ccc(I)cc2)CCN(C)CC1`: in [5], the Ratio amounted to 111. Moreover, the negative logarithm of the Ki (pKi) in [18] is 3.28; at Mu-type opioid receptor [7], 5.63. Moreover, the pIC50 in [19] is 4.95.
`CN1CCC(C#N)(c2ccc(Cl)cc2)CC1`: the Ratio in [5] was 0.18; in [15], 4.31; in [17], 1.67. The pKi at Mu-type opioid receptor [16] was 4.43. The figures for the inhibition (in assay [3]; on Mu-type opioid receptor [4]; in [9]) were 36%, 51% and 106%, respectively.
Regarding `CCOC(=O)C1(c2ccc(Cl)c(Cl)c2)CCN(C)CC1`, the Ratio in assay [5] amounted to 109; in assay [15] it was 6.68; in assay [17] it was 16.3. Also, the figures for the pKi (in [18]; on Mu-type opioid receptor [7]) were 4.13 and 5.69, respectively. In addition, the negative-log IC50 (pIC50) in [19] was 5.22 and 5.85. For the same molecule, the inhibition in assay [12] amounted to 22%.
In the case of `Cc1ccc(C2(C#N)CCN(C)CC2)cc1`, the Ratio is 2.96 in [5], 3.05 in [15] and 0.97 in [17]. On Mu-type opioid receptor [7], this molecule showed a pKi of 4.39. Further, the inhibition stood at 22% in [20], 46% in assay [21] and 103% in assay [9].
Consider `CCOC(=O)C1(c2ccc3ccccc3c2)CCN(C)CC1`, for which the Ratio in assay [5] was determined as 282; in assay [15] it was 158; in assay [17], 1.78. Moreover, the negative-log Ki (pKi) was 4.15 in assay [18] and 5.69 on Mu-type opioid receptor [7]. Besides, the negative-log IC50 (pIC50) in [19] is 5.50 and 4.94. Moreover, the inhibition in assay [12] came out at 16%.
With `CN1CCC(C#N)(c2ccc(I)cc2)CC1`, the results for the Ratio in assay [5], in assay [15] and in assay [24] were 40.2, 19.4 and 2.07, respectively. Besides, on Mu-type opioid receptor [16], the negative-log Ki (pKi) is 4.76. This molecule also showed a negative logarithm of the IC50 (pIC50) in assay [22] of 4.44. Moreover, the inhibition at Mu-type opioid receptor [4] stood at 61%; on Mu-type opioid receptor [23] it was 93.6%.
As to `CCOC(=O)C1(c2ccc(Cl)cc2)CCN(C)CC1`, the Ratio in assay [5] was found to be 15.9; in assay [15], 14.8; in [17], 1.08. Moreover, the pKi in assay [18] is 3.22; on Mu-type opioid receptor [7], 5.36. In assay [6], the pIC50 was 4.57.
Take `CCOC(=O)C1(c2ccc(C)cc2)CCN(C)CC1`: the Ratio in [5] is 1.66; in assay [15], 7.69; in [17], 0.22. The pKi on Mu-type opioid receptor [7] is 5.57. Also, the pIC50 in assay [19] was 4.12. In assay [9], the inhibition is 57.6%.
